Results reported in ChEMBL document CHEMBL1145935, “Novel sst(4)-selective somatostatin (SRIF) agonists. 4. Three-dimensional consensus structure by NMR” (J Med Chem, 2003).
“And” between values parts separate entries of the source, which are not always exact repeats. Identical values can stand only once.

Key:
[1] = target: Somatostatin receptor type 5 (Homo sapiens, UniProt P35346); experiment: Binding affinity towards human Somatostatin receptor type 5 using 125I-[Leu8,DTrp22,Tyr25]SRIF-28 as radioligand
Somatostatin receptor type 5, sequence (P35346 whole entry): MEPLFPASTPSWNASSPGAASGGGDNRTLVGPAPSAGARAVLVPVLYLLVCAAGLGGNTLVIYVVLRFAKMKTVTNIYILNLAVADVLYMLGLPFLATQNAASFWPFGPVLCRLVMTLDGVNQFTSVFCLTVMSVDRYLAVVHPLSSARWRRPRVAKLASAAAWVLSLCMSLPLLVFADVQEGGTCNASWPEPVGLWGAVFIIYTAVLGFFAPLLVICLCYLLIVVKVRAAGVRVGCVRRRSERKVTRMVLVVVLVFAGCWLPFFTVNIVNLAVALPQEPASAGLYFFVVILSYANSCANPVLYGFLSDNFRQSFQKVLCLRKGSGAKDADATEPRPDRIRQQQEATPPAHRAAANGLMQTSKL
How it was run: (§1)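 Competitive radioligand displacement on cloned somatostatin receptors, with non-selective 125I-[Leu8,DTrp22,Tyr25]SRIF-28 as the tracer. IC50 (nM) is taken from the displacement curves. Separate determinations are listed individually, or their number is given in parentheses.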

[2] = target: Somatostatin receptor type 2 (Homo sapiens, UniProt P30874); experiment: Binding affinity towards human Somatostatin receptor type 2 using 125I-[Leu8,DTrp22,Tyr25]SRIF-28 as radioligand; how it was run: as §1
Somatostatin receptor type 2, sequence (P30874 whole entry): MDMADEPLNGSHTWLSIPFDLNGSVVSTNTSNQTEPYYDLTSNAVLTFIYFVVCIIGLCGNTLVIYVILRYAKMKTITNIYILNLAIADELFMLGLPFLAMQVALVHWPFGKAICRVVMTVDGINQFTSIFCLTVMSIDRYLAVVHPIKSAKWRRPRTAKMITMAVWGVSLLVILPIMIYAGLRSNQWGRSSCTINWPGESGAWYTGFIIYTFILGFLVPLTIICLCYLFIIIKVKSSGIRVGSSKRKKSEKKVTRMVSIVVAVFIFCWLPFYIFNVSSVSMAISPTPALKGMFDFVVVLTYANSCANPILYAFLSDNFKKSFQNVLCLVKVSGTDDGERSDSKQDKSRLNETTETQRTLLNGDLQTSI

[3] = target: Somatostatin receptor type 4 (Homo sapiens, UniProt P31391); experiment: Binding affinity towards human Somatostatin receptor type 4 using 125I-[Leu8,DTrp22,Tyr25]SRIF-28 as radioligand
Somatostatin receptor type 4, sequence (P31391 whole entry): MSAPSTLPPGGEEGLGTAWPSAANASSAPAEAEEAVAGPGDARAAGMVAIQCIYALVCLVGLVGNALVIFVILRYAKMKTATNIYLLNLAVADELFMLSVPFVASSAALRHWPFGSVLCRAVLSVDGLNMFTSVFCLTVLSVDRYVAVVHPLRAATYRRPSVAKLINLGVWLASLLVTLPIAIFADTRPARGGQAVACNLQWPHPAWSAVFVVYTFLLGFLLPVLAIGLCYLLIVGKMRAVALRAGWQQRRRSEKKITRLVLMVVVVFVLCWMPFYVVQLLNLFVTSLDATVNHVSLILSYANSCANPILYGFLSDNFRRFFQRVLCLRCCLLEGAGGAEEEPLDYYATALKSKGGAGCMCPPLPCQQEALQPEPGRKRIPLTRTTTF

[4] = target: Somatostatin receptor type 3 (Homo sapiens, UniProt P32745); experiment: Binding affinity towards human Somatostatin receptor type 3 using 125I-[Leu8,DTrp22,Tyr25]SRIF-28 as radioligand; how it was run: as §1
Somatostatin receptor type 3, sequence (P32745 whole entry): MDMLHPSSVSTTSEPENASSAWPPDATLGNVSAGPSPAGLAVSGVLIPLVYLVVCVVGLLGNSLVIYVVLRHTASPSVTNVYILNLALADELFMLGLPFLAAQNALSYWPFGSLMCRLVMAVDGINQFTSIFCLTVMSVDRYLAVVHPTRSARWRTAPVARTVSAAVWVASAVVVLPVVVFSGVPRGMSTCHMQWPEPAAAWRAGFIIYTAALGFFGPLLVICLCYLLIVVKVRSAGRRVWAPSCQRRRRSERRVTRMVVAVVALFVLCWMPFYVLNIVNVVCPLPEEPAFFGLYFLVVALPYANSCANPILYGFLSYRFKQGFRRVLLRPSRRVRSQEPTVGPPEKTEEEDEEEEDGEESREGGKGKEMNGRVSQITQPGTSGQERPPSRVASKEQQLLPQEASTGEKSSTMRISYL

[5] = target: Somatostatin receptor type 1 (Homo sapiens, UniProt P30872); experiment: Binding affinity towards human Somatostatin receptor type 1 using 125I-[Leu8,DTrp22,Tyr25]SRIF-28 as radioligand; how it was run: as §1
Somatostatin receptor type 1, sequence (P30872 whole entry): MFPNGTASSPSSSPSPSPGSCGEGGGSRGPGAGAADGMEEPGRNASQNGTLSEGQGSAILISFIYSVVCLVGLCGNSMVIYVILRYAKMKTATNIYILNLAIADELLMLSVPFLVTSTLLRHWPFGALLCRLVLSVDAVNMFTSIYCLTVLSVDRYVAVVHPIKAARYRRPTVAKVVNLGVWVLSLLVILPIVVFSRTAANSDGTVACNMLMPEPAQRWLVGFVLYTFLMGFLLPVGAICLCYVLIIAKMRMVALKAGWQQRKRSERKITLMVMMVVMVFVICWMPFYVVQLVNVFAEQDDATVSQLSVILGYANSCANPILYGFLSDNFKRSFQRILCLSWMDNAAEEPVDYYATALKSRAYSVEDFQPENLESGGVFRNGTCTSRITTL

| Structure (SMILES) | IC50 [1] [nM] | IC50 [2] | IC50 [3] [nM] | IC50 [4] [nM] | IC50 [5] [nM] |
| --- | --- | --- | --- | --- | --- |
| C[C@@H](O)[C@@H]1NC(=O)[C@H](CCCCN)NC(=O)[C@H]([C@@H](C)c2ccc3ccccc3c2)NC(=O)[C@H](Cc2ccc(O)cc2)NC(=O)[C@H](Cc2ccccc2)NC(=O)[C@@H](N)CSSC[C@@H](C(=O)O)NC(=O)[C@H](Cc2ccccc2)NC1=O | 360 | 194 nM | 2.8 | 825 | – |
| C[C@@H](O)[C@@H]1NC(=O)[C@H](CCCCN)NC(=O)[C@H]([C@@H](C)c2ccc3ccccc3c2)NC(=O)[C@H](Cc2ccc(O)cc2)NC(=O)[C@H](Cc2ccccc2)NC(=O)[C@H](N)CSSC[C@@H](C(=O)O)NC(=O)[C@H](Cc2ccccc2)NC1=O | 668 | 339 nM | 3.5 | 664 | > 10000 |
| C[C@H](c1ccc2ccccc2c1)[C@@H]1NC(=O)[C@H](Cc2ccc(O)cc2)NC(=O)[C@H](Cc2ccccc2)NC(=O)[C@H](N)CSSC[C@@H](C(=O)O)NC(=O)[C@H](Cc2ccccc2)NC(=O)[C@H]([C@@H](C)O)NC(=O)[C@H](CCCCN)NC1=O | 18 | 30 nM | 2.3 | 18 | 410 |
| C[C@@H]1NC(=O)[C@H](Cc2ccccc2)NC(=O)[C@@H](N)CSSC[C@@H](C(=O)O)NC(=O)[C@H](C)NC(=O)[C@H]([C@@H](C)O)NC(=O)[C@H](CCCCN)NC(=O)[C@@H](Cc2c[nH]c3ccccc23)NC1=O | > 1000 | > 1000 nM and 962 nM | – | > 10000 | > 10000 |
| C[C@@H]1NC(=O)[C@H](Cc2ccccc2)NC(=O)[C@@H](N)CSSC[C@@H](C(=O)O)NC(=O)[C@H](C)NC(=O)[C@H]([C@@H](C)O)NC(=O)[C@H](CCCCN)NC(=O)[C@H](Cc2c[nH]c3ccccc23)NC1=O | > 1000 | > 10000 nM | – | > 10000 | > 10000 |
| C[C@@H](O)[C@@H]1NC(=O)[C@H](CCCCN)NC(=O)[C@H](Cc2c[nH]c3ccccc23)NC(=O)N(C)[C@@H](C(=O)c2ccccc2)NC(=O)[C@@H](Cc2ccccc2)NC(=O)[C@@H](N)CSSC[C@@H](C(=O)O)NC(=O)[C@H](Cc2ccccc2)NC1=O (stereo in doubt) | > 1000 | > 1000 nM | 5.4 | 403 | > 10000 |
| C[C@@H](O)[C@@H]1NC(=O)[C@H](CCCCN)NC(=O)[C@@H](Cc2c[nH]c3ccccc23)NC(=O)N(C)[C@H](C(=O)c2ccccc2)NC(=O)[C@H](Cc2ccccc2)NC(=O)[C@@H](N)CSSC[C@@H](C(=O)O)NC(=O)[C@H](Cc2ccccc2)NC1=O (stereo in doubt) | > 1000 | > 1000 nM | 153 | > 1000 | > 10000 |
| C[C@@H](O)[C@@H]1NC(=O)[C@H](CCCCN)NC(=O)[C@H](Cc2c[nH]c3ccccc23)NC(=O)N(C)[C@H](C(=O)c2ccccc2)NC(=O)[C@H](Cc2ccccc2)NC(=O)[C@@H](N)CSSC[C@@H](C(=O)O)NC(=O)[C@H](Cc2ccccc2)NC1=O (stereo in doubt) | > 1000 | > 1000 nM | 133 | 725 | > 10000 |
| C[C@@H](O)[C@@H]1NC(=O)[C@H](CCCCN)NC(=O)[C@@H](Cc2c[nH]c3ccccc23)NC(=O)N(C)[C@@H](C(=O)c2ccccc2)NC(=O)[C@H](Cc2ccccc2)NC(=O)[C@@H](N)CSSC[C@@H](C(=O)O)NC(=O)[C@H](Cc2ccccc2)NC1=O (stereo in doubt) | 768 | 460 nM | 5.2 | 447 | > 1000 |
